SMARCA2 act – SMARCA2 (BRM) function activators, primary screen, cell-based, luminescence, high throughput | MG213 cells, MMTV-luciferase reporter, dexamethasone, overnight | AID 652017, 2013 | 370,000 tested, 1% active | activation, % at 9.1 µM; in the data active means activation above about 7.8%;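 further: 0% = vehicle wells and 100% = reference activator wells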
MC4R antag cAMP – MC4R antagonists of cAMP signaling, primary screen, cell-based, TR-FRET, antagonist arm of biased-ligand search. inhibition, % at 6.5 µM. 360,000 tested, 0.48% active. AID 540295, 2011. MC4R-expressing cells, MTII-stimulated cAMP, LANCE TR-FRET. Melanocortin receptor 4 (Homo sapiens), P32245;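 active means inhibition above its plate's cutoff, the mean of tested wells on that plate plus 3 SD, cut at about 29% in these data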;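 further: 0% = Melanotan II alone and 100% = Melanotan II plus saturating MCL0020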
Target sequence (P32245 whole entry, looked up): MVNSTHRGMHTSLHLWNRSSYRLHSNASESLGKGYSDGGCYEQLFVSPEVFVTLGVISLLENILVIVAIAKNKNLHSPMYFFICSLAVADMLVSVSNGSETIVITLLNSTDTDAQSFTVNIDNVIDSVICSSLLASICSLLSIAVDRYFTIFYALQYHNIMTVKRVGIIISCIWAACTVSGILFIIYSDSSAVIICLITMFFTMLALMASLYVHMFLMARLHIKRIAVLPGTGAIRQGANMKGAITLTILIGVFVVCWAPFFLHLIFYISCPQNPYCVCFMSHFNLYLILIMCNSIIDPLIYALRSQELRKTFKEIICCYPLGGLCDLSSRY
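Material: human MC4R-expressing U2OS cells. Probe or stimulus: Melanotan II challenge. Dosing: 6.5 µM single dose. Times: 30-min compound, 1-h challenge, 1-h detection, room temperature. Technique: TR-FRET with Eu-cAMP and labeled anti-cAMP, 671 nm. Replication: singlicate.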
CFTR F508del cor – F508del CFTR correction, initial screen, CFBE line, single point; CFBE cells, YFP halide quenching; stimulated with forskolin plus potentiator P3; % fluorescence drop versus neutral controls; activity (quench increase), % at 7.58 µM; 350,000 tested, 0.36% active;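 active means mean added fluorescence quench of at least 8% versus neutral control, with both replicates also reaching 8%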;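 further: cells transiently co-express mutant CFTR-F508del with the halide-sensitive YFP; corrector assay measuring rescue of mutant channel to the surface after 24 h compound exposure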
MC4R ag barr – MC4R agonists recruiting beta-arrestin, primary screen, cell-based, luminescence, agonist arm of biased-ligand search. Melanocortin receptor 4 (Homo sapiens), P32245. U2OS MC4R beta-arrestin complementation; percent of melanotan II response, DMSO zero. activation, % at 8.9 µM. 360,000 tested, 0.98% active. AID 540308, 2011;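 active means activation above a per-plate cutoff, the mean activation of sample wells on that plate plus 3 SD, cut at about 8% in these data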
SMARCA2 act conf – SMARCA2 (BRM) function activators, confirmation, cell-based, luminescence, triplicate. activation, % at 9.1 µM. shares compounds with SMARCA2 act. 3,500 tested, 30% active. MG213 cells, MMTV-luciferase with dexamethasone, overnight; MG213 cells expressing E1A, Rb sequestered; DMSO wells 0%, reference activator 100%;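 active means activation above its plate's cutoff, the mean activation of tested wells plus 3 SD, cut at about 7.9% in these data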
GAL4-VP16 Luc – GAL4-VP16 luciferase reporter activation, counter-screen for SMARCA2 (BRM) activator project, cell-based, pG5luc, luminescence, high throughput; shares compounds with SMARCA2 act; HEK293 GAL4-VP16 pG5luc reporter; scaled: DMSO wells 0%, SAHA wells 100%; activation, % at 9.1 µM; 3,500 tested, 41% active; AID 686939, 2013;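 active means activation above the solvent-only control well mean plus 3 SD, averaged across control plates, cut at about 5.2% in these data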
Numbers without * were called inactive. In the library only some 2.1% were active in any assay of this set; here they are far more common.

How did O=C(Nc1ccccc1)c1cc2ccccc2o1 do in these assays?
SMARCA2 act: 13*; MC4R antag cAMP: -4; MC4R ag barr: -1; SMARCA2 act conf: 4; GAL4-VP16 Luc: 5

What do the screens show for `COc1ccc(C)cc1NC(=O)c1cnc2scc(C)n2c1=O`?
SMARCA2 act: -2; MC4R antag cAMP: 3; CFTR F508del cor: 3; MC4R ag barr: 1

What do the screens show for `Cc1ccc(NC(=O)CSc2cccc[n+]2[O-])c([N+](=O)[O-])c1`?
SMARCA2 act: 8.4*; MC4R antag cAMP: 19; CFTR F508del cor: 0; MC4R ag barr: 0; SMARCA2 act conf: 0; GAL4-VP16 Luc: 1

Results for C[C@H](CO)N1C[C@H](C)[C@@H](CN(C)S(=O)(=O)c2ccccc2)Oc2ccc(NS(=O)(=O)c3ccc(Cl)cc3)cc2C1=O ?
CFTR F508del cor: 0

How did CN(C)C(=O)C[C@H]1CC[C@@H]2[C@H](COc3ccc(NC(=O)Nc4cccc(Cl)c4)cc3C(=O)N2C)O1 do in these assays?
CFTR F508del cor: 3

What do the screens show for `CCc1ccc(OCC(=O)NC(=S)Nc2ccc(C(C)=O)cc2)c(Br)c1`?
SMARCA2 act: 0; MC4R antag cAMP: 5; CFTR F508del cor: 1; MC4R ag barr: -1

What do the screens show for `CC(=O)N(c1ccc(Cl)cc1)c1cn(C(C)=O)c2ccccc12`?
SMARCA2 act: -1; MC4R antag cAMP: 7; CFTR F508del cor: 4; MC4R ag barr: -2

Results for CN(C)/C=C/C(=O)c1ccc2noc(-c3ccc(F)cc3)c2c1 ?
SMARCA2 act: 11*; MC4R antag cAMP: -7; CFTR F508del cor: -4; MC4R ag barr: -1; SMARCA2 act conf: -1; GAL4-VP16 Luc: 0

What do the screens show for `CCCC(=O)Nc1ccc2c(c1)OC[C@@H](C)N(Cc1nccs1)C[C@@H](C)[C@@H](OC)CN(C)C2=O`?
CFTR F508del cor: -1

Results for COc1ccc(C(=O)NC(=O)Nc2cc(C)ccn2)cc1 ?
SMARCA2 act: 12*; MC4R antag cAMP: -8; CFTR F508del cor: 0; MC4R ag barr: 1; SMARCA2 act conf: 2; GAL4-VP16 Luc: 4

How did COc1ccc([C@H]2CC(=O)C[C@@H](CCn3cc(-c4ccc(F)cc4)nn3)O2)cc1 do in these assays?
SMARCA2 act: 9.6*; CFTR F508del cor: -1; SMARCA2 act conf: -3; GAL4-VP16 Luc: 1

What do the screens show for `CCN(CC)CCn1c2ccccc2c2nc3ccc([N+](=O)[O-])cc3cc21`?
SMARCA2 act: 10*; MC4R antag cAMP: -6; CFTR F508del cor: 4; MC4R ag barr: 0; SMARCA2 act conf: 99*; GAL4-VP16 Luc: 5

How did CN1C(=O)c2cc(NC(=O)c3cccc(F)c3)ccc2OC[C@H]2O[C@@H](CC(=O)NCC3CC3)CC[C@@H]21 do in these assays?
CFTR F508del cor: 1

How did CC1(c2ccc(Cl)cc2)NC(=O)N(CC(=O)NCc2cccs2)C1=O (configuration not stated) do in these assays?
SMARCA2 act: 3; MC4R antag cAMP: -2; CFTR F508del cor: 1; MC4R ag barr: 0

What do the screens show for `CCCCN1C(=O)N(c2nnc(C(C)(C)C)s2)C(O)C1c1ccc(C)cc1` (configuration not stated)?
SMARCA2 act: 10*; MC4R antag cAMP: 15; CFTR F508del cor: 0; MC4R ag barr: 7; SMARCA2 act conf: -1; GAL4-VP16 Luc: 2

What do the screens show for `Nc1ccccc1C(=O)NN=Cc1cccc([N+](=O)[O-])c1`?
SMARCA2 act: 9.1*; CFTR F508del cor: -1; SMARCA2 act conf: 15*; GAL4-VP16 Luc: 3

Results for C[C@H]1CCCCO[C@@H](CN(C)C(=O)Nc2ccccc2)[C@@H](C)CN([C@@H](C)CO)C(=O)c2cc(NC(=O)NC3CCCCC3)ccc2O1 ?
CFTR F508del cor: 1

Results for CS(=O)(=O)N1CC2(C1)[C@@H](c1ccccc1)[C@H](CO)N2Cc1ccc(F)cc1 ?
CFTR F508del cor: 1

High-throughput results from PubChem.
